Experiments:
[1] = Intrinsic clearance in human hepatocytes assessed per million cells at 1 uM after 0.5 to 4 hrs by HPLC-HRMS method; assay type: ADME, cell-based, Hepatocyte; conditions: human hepatocytes, read-out: CLH
Procedure, shortened: (§1)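 Compound at 1 µM was dried from d6-DMSO and redissolved in Williams E medium. Pooled human hepatocytes were added at 680000 cells/mL. Samples were quenched in water/CH3CN (2:1) with 2% formic acid and clozapine as internal standard, then analysed by HPLC-HRMS in positive-ion full scan. k came from the slope of ln peak-area ratio versus time; CLint = k / cell concentration. Non-specific binding was not measured.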

[2] = Drug metabolism in cynomolgus monkey liver microsomes assessed as 5-(Difluoromethyl)-2-methyl-7-(3-methyl-5-(4-(trifluoromethyl)-phenyl)-1H-pyrazol-4-yl)imidazo[5,1-f ][1,2,4]triazin-4(3H)-one at 20 uM after 1.5 hrs by UHPLC-UV-HRMS method; assay type: ADME, Macaca fascicularis, microsome
Procedure, shortened: (§2)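 Preparative incubation: substrate 20 µM with liver microsomes (2 mg/mL) of the listed species in 0.1 M potassium phosphate, pH 7.5, with MgCl2 3.3 mM and NADPH 1.3 mM. Run at 37°C in a shaking water bath and stopped with an equal volume of CH3CN. Products were fractionated by HPLC and quantified by qNMR in d6-DMSO.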

[3] = Apparent permeability across RRCK cells after 1.5 hrs; assay type: ADME, cell-based, Canis lupus familiaris, MDCKII-LE; conditions: dog, MDCK
[4] = Drug metabolism in cynomolgus monkey liver microsomes assessed as 5-(Difluoromethyl)-7-(3-(hydroxymethyl)-1-methyl-5-(4-(trifluoromethyl)phenyl)-1H-pyrazol-4-yl)-2-methylimidazo[5,1-f ]-[1,2,4]triazin-4(3H)-one formation at 20 uM after 1.5 hrs by UHPLC-UV-HRMS method; assay type: ADME, Macaca fascicularis, microsome; procedure, shortened: as §2
[5] = Metabolic stability in human hepatocytes at 1 uM after 0.5 to 4 hrs by HPLC-HRMS method; assay type: ADME, cell-based, Hepatocyte; procedure, shortened: as §1
[6] = Drug metabolism in hamster liver microsomes assessed as 7-(5-(6-Methoxypyridin-3-yl)-3-methyl-1H-pyrazol-4-yl)-2,5-dimethylimidazo[5,1-f ][1,2,4]triazin-4(3H)-one formation at 20 uM after 1.5 hrs by UHPLC-UV-HRMS method; assay type: ADME, microsome; conditions: cricetinae; procedure, shortened: as §2
[7] = Drug metabolism in hamster liver microsomes assessed as 5-(Hydroxymethyl)-7-(5-(6-methoxypyridin-3-yl)-1,3-dimethyl-1H-pyrazol-4-yl)-2-methylimidazo[5,1-f ][1,2,4]triazin-4(3H)-one formation at 20 uM after 1.5 hrs by UHPLC-UV-HRMS method; assay type: ADME, microsome; conditions: cricetinae; procedure, shortened: as §2
[8] = Drug metabolism in hamster liver microsomes assessed as 7-(5-(6-Hydroxypyridin-3-yl)-3-methyl-1H-pyrazol-4-yl)-2,5-dimethylimidazo[5,1-f ][1,2,4]triazin-4(3H)-one formation at 20 uM after 1.5 hrs by UHPLC-UV-HRMS method; assay type: ADME, microsome; conditions: cricetinae; procedure, shortened: as §2
[9] = Drug metabolism in hamster liver microsomes assessed as 5-(Hydroxymethyl)-7-(5-(6-methoxypyridin-3-yl)-3-methyl-1Hpyrazol-4-yl)-2-methylimidazo[5,1-f ][1,2,4]triazin-4(3H)-one formation at 20 uM after 1.5 hrs by UHPLC-UV-HRMS method; assay type: ADME, microsome; conditions: cricetinae; procedure, shortened: as §2
Liver [10] = experiment: Drug level in human liver microsomes treated with 5-(5-(Cyclopentylmethyl)-4,5,6,7-tetrahydropyrazolo[1,5-a]-pyrazin-3-yl)-7-methylimidazo[5,1-f ][1,2,4]triazin-4(3H)-one at 20 uM after 1.5 hrs by UHPLC-UV-HRMS method; assay type: ADME, microsome; procedure, shortened: as §2
[11] = target: cGMP-dependent 3',5'-cyclic phosphodiesterase (Homo sapiens, UniProt O00408); experiment: Inhibition of human PDE2A1 using 3',5'-[3H]cGMP as substrate after 30 mins by scintillation proximity assay
Chain of cGMP-dependent 3',5'-cyclic phosphodiesterase (O00408 whole entry): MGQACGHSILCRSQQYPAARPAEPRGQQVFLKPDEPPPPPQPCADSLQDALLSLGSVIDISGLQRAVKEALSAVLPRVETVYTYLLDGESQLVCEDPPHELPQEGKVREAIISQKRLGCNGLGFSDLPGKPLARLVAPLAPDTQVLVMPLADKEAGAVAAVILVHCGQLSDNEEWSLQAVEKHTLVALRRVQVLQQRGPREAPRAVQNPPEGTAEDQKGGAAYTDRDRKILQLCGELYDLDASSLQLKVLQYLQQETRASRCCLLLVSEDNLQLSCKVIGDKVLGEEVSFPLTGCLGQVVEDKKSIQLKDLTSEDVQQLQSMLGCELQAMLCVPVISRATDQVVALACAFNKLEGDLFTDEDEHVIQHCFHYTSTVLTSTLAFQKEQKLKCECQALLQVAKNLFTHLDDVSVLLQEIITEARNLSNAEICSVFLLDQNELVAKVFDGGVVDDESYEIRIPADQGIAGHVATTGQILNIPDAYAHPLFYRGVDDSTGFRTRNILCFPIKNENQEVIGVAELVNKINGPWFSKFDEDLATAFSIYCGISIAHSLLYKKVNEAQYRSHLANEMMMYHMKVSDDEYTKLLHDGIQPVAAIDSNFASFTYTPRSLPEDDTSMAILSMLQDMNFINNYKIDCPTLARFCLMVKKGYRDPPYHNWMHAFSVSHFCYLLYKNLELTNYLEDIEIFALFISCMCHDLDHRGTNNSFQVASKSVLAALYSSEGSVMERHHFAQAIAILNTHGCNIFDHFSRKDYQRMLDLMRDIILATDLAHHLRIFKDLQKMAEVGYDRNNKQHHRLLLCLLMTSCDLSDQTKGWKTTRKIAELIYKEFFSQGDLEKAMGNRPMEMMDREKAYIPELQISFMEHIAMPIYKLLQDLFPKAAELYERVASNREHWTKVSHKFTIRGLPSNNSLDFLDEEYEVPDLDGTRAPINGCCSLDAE

[12] = Drug metabolism in rabbit liver microsomes assessed as 7-(3-(Hydroxymethyl)-5-(3-(hydroxymethyl)-4-(trifluoromethyl)-phenyl)-1-methyl-1H-pyrazol-4-yl)-2,5-dimethylimidazo[5,1-f ]-[1,2,4]triazin-4(3H)-one formation at 20 uM after 1 hr by UHPLC-UV-HRMS method; assay type: ADME, Oryctolagus cuniculus, microsome; procedure, shortened: as §2
[13] = Drug metabolism in rabbit liver microsomes assessed as 7-(1,3-Dimethyl-5-(3-methyl-4-(trifluoromethyl)phenyl)-1H-pyrazol-4-yl)-5-(hydroxymethyl)-2-methylimidazo[5,1-f ][1,2,4]triazin-4(3H)-one formation at 20 uM after 1 hr by UHPLC-UV-HRMS method; assay type: ADME, Oryctolagus cuniculus, microsome; procedure, shortened: as §2
[14] = Drug metabolism in rabbit liver microsomes assessed as 5-(Hydroxymethyl)-7-(3-(hydroxymethyl)-1-methyl-5-(3-methyl-4-(trifluoromethyl)phenyl)-1H-pyrazol-4-yl)-2-methylimidazo[5,1-f ][1,2,4]triazin-4(3H)-one formation at 20 uM after 1 hr by UHPLC-UV-HRMS method; assay type: ADME, Oryctolagus cuniculus, microsome; procedure, shortened: as §2
[15] = Drug metabolism in rabbit liver microsomes assessed as 7-(5-(3-(Hydroxymethyl)-4-(trifluoromethyl)phenyl)-1,3-dimethyl-1H-pyrazol-4-yl)-2,5-dimethylimidazo[5,1-f ][1,2,4]triazin-4(3H)-one formation at 20 uM after 1 hr by UHPLC-UV-HRMS method; assay type: ADME, Oryctolagus cuniculus, microsome; procedure, shortened: as §2
[16] = Drug metabolism in rabbit liver microsomes assessed as 5-(Hydroxymethyl)-7-(5-(3-(hydroxymethyl)-4-(trifluoromethyl)phenyl)-1,3-dimethyl-1H-pyrazol-4-yl)-2-methylimidazo[5,1-f ][1,2,4]triazin-4(3H)-one formation at 20 uM after 1 hr by UHPLC-UV-HRMS method; assay type: ADME, Oryctolagus cuniculus, microsome; procedure, shortened: as §2
[17] = Drug metabolism in rabbit liver microsomes assessed as 4-(2,5-Dimethyl-4-oxo-3,4-dihydroimidazo[5,1-f ][1,2,4]triazin-7-yl)-1-methyl-5-(3-methyl-4-(trifluoromethyl)phenyl)-1H-pyrazole-3-carboxylic acid formation at 20 uM after 1 hr by UHPLC-UV-HRMS method; assay type: ADME, Oryctolagus cuniculus, microsome; procedure, shortened: as §2
[18] = Drug metabolism in hamster liver microsomes assessed as 5-(Methoxymethyl)-2-methyl-7-(3-methyl-5-(4-(trifluoromethyl)-phenyl)-1H-pyrazol-4-yl)imidazo[5,1-f ][1,2,4]triazin-4(3H)-one formation at 20 uM after 1 hr by UHPLC-UV-HRMS method; assay type: ADME, microsome; conditions: cricetinae; procedure, shortened: as §2
[19] = Drug metabolism in hamster liver microsomes assessed as 5-(Hydroxymethyl)-2-methyl-7-(3-methyl-5-(4-(trifluoromethyl)-phenyl)-1H-pyrazol-4-yl)imidazo[5,1-f ][1,2,4]triazin-4(3H)-one formation at 20 uM after 1 hr by UHPLC-UV-HRMS method; assay type: ADME, microsome; conditions: cricetinae; procedure, shortened: as §2
[20] = Drug metabolism in hamster liver microsomes assessed as 7-(1,3-Dimethyl-5-(4-(trifluoromethyl)phenyl)-1H-pyrazol-4-yl)-5-(methoxymethyl)-2-methyl-4-oxo-3,4-dihydroimidazo[5,1-f ][1,2,4]-triazine 1-oxide formation at 20 uM after 1 hr by UHPLC-UV-HRMS method; assay type: ADME, microsome; conditions: cricetinae; procedure, shortened: as §2
[21] = Drug metabolism in hamster liver microsomes assessed as 7-(3-(Hydroxymethyl)-5-(4-(trifluoromethyl)phenyl)-1H-pyrazol-4-yl)-5-(methoxymethyl)-2-methylimidazo[5,1-f ][1,2,4]triazin-4(3H)-one formation at 20 uM after 1 hr by UHPLC-UV-HRMS method; assay type: ADME, microsome; conditions: cricetinae; procedure, shortened: as §2
Liver [22] = experiment: Drug level in mouse liver microsomes treated with 7-(5-(4-Chlorophenyl)-1,3-dimethyl-1H-pyrazol-4-yl)-2,5-dimethylimidazo[5,1-f ][1,2,4]triazin-4(3H)-one at 20 uM after 1.5 hrs by UHPLC-UV-HRMS method; assay type: ADME, microsome; procedure, shortened: as §2
Liver [23] = experiment: Drug metabolism in mouse liver microsomes assessed as 7-(5-(4-Chlorophenyl)-1,3-dimethyl-1H-pyrazol-4-yl)-5-(hydroxymethyl)-2-methylimidazo[5,1-f ][1,2,4]triazin-4(3H)-one formation at 20 uM after 1.5 hrs by UHPLC-UV-HRMS method; assay type: ADME, microsome; procedure, shortened: as §2
Liver [24] = experiment: Drug metabolism in mouse liver microsomes assessed as 7-(5-(4-Chlorophenyl)-3-(hydroxymethyl)-1-methyl-1H-pyrazol-4-yl)-2,5-dimethylimidazo[5,1-f ][1,2,4]triazin-4(3H)-one formation at 20 uM after 1.5 hrs by UHPLC-UV-HRMS method; assay type: ADME, microsome; procedure, shortened: as §2
[25] = Drug metabolism in cynomolgus monkey liver microsomes assessed as 5-(Hydroxymethyl)-7-(3-(hydroxymethyl)-1-methyl-5-(5-(trifluoromethyl)pyridin-2-yl)-1H-pyrazol-4-yl)-2-methylimidazo-[5,1-f ][1,2,4]triazin-4(3H)-one formation at 20 uM after 1.2 hrs by UHPLC-UV-HRMS method; assay type: ADME, Macaca fascicularis, microsome; procedure, shortened: as §2
[26] = Drug metabolism in cynomolgus monkey liver microsomes assessed as 7-(1,3-Dimethyl-5-(5-(trifluoromethyl)pyridin-2-yl)-1H-pyrazol-4-yl)-5-(hydroxymethyl)-2-methylimidazo[5,1-f ][1,2,4]triazin-4(3H)-one formation at 20 uM after 1.2 hrs by UHPLC-UV-HRMS method; assay type: ADME, Macaca fascicularis, microsome; procedure, shortened: as §2
[27] = Drug metabolism in cynomolgus monkey liver microsomes assessed as 7-(3-(Hydroxymethyl)-1-methyl-5-(5-(trifluoromethyl)pyridin-2-yl)-1H-pyrazol-4-yl)-2,5-dimethylimidazo[5,1-f ][1,2,4]triazin-4(3H)-one formation at 20 uM after 1.2 hrs by UHPLC-UV-HRMS method; assay type: ADME, Macaca fascicularis, microsome; procedure, shortened: as §2
[28] = Drug metabolism in cynomolgus monkey liver microsomes assessed as 4-(2,5-Dimethyl-4-oxo-3,4-dihydroimidazo[5,1-f ][1,2,4]triazin-7-yl)-1-methyl-5-(5-(trifluoromethyl)pyridin-2-yl)-1H-pyrazole-3-carbaldehyde formation at 20 uM after 1.2 hrs by UHPLC-UV-HRMS method; assay type: ADME, Macaca fascicularis, microsome; procedure, shortened: as §2
Liver [29] = experiment: Drug metabolism in human liver microsomes assessed as 5-(5-((2-Hydroxycyclopentyl)methyl)-4,5,6,7-tetrahydropyrazolo-[1,5-a]pyrazin-3-yl)-7-methylimidazo[5,1-f][1,2,4]triazin-4(3H)-one diastereomer 2 formation at 20 uM after 1.5 hrs by UHPLC-UV-HRMS method; assay type: ADME, microsome; procedure, shortened: as §2
Liver [30] = experiment: Drug metabolism in human liver microsomes assessed as 5-(5-((2-Hydroxycyclopentyl)methyl)-4,5,6,7-tetrahydropyrazolo-[1,5-a]pyrazin-3-yl)-7-methylimidazo[5,1-f][1,2,4]triazin-4(3H)-one diastereomer 1 formation at 20 uM after 1.5 hrs by UHPLC-UV-HRMS method; assay type: ADME, microsome; procedure, shortened: as §2

Cc1nn2c(-c3c(C)nn(C)c3-c3ccc(C(F)(F)F)cc3)nc(C(F)F)c2c(=O)[nH]1
hepatocyte CLint at 1 µM [1]: 5.3 µL/min/1e6 cells
Drug metabolism [2]: Metabolite_Detected
Papp at 1.5 h [3]: 230 nm/s
Drug metabolism [4]: Metabolite_Detected

COc1ccc(-c2c(-c3nc(C)c4c(=O)[nH]c(C)nn34)c(C)nn2C)cn1
Stability [5]: Stable
Drug metabolism [6]: Metabolite_Detected
Drug metabolism [7]: Metabolite_Detected
Drug metabolism [8]: Metabolite_Detected
Drug metabolism [9]: Metabolite_Detected

Cc1nc(-c2cnn3c2CN(CC2CCCC2O)CC3)c2c(=O)[nH]cnn12 (single isomer, unassigned; diastereomer 1)
Drug metabolism (Liver [10]): Metabolite_Detected
hepatocyte CLint at 1 µM [1]: 5.4 µL/min/1e6 cells
IC50 [11]: > 2 µM
Papp at 1.5 h [3]: 18 nm/s

Cc1nn2c(-c3c(C)nn(C)c3-c3ccc(C(F)(F)F)c(C)c3)nc(C)c2c(=O)[nH]1
Drug metabolism [12]: Metabolite_Detected
Drug metabolism [13]: Metabolite_Detected
Drug metabolism [14]: Metabolite_Detected
Drug metabolism [15]: Metabolite_Detected
hepatocyte CLint at 1 µM [1]: 19 µL/min/1e6 cells
Papp at 1.5 h [3]: 280 nm/s
Drug metabolism [16]: Metabolite_Detected
Drug metabolism [17]: Metabolite_Detected

COCc1nc(-c2c(C)nn(C)c2-c2ccc(C(F)(F)F)cc2)n2nc(C)[nH]c(=O)c12
Drug metabolism [18]: Metabolite_Detected
Drug metabolism [19]: Metabolite_Detected
Drug metabolism [20]: Metabolite_Detected
hepatocyte CLint at 1 µM [1]: 4.7 µL/min/1e6 cells
Drug metabolism [21]: Metabolite_Detected
Papp at 1.5 h [3]: 130 nm/s

Cc1nn2c(-c3c(C)nn(C)c3-c3ccc(Cl)cc3)nc(CO)c2c(=O)[nH]1
hepatocyte CLint at 1 µM [1]: 15 µL/min/1e6 cells
Drug metabolism (Liver [22]): Metabolite_Detected
Papp at 1.5 h [3]: 49 nm/s

Cc1nn2c(-c3c(C)nn(C)c3-c3ccc(Cl)cc3)nc(C)c2c(=O)[nH]1
Drug metabolism (Liver [23]): Metabolite_Detected
Drug metabolism (Liver [24]): Metabolite_Detected
hepatocyte CLint at 1 µM [1]: 32 µL/min/1e6 cells

Cc1nn2c(-c3c(C)nn(C)c3-c3ccc(C(F)(F)F)cn3)nc(C)c2c(=O)[nH]1
Stability [5]: Stable
Drug metabolism [25]: Metabolite_Detected
Drug metabolism [26]: Metabolite_Detected
Papp at 1.5 h [3]: 160 nm/s
Drug metabolism [27]: Metabolite_Detected
Drug metabolism [28]: Metabolite_Detected

Cc1nc(-c2cnn3c2CN(CC2CCCC2)CC3)c2c(=O)[nH]cnn12
Drug metabolism (Liver [29]): Metabolite_Detected
Drug metabolism (Liver [30]): Metabolite_Detected
hepatocyte CLint at 1 µM [1]: 16 µL/min/1e6 cells
Papp at 1.5 h [3]: 240 nm/s
